From ChEMBL document CHEMBL4052664, “Novel pyridyl nitrofuranyl isoxazolines show antibacterial activity against multiple drug resistant Staphylococcus species” (Bioorg Med Chem, 2017)
Converted amounts (≈) assume the structure as drawn. The source made the active and inactive calls. The calls are words filed in the database; no cut-off is given here.

How the values were obtained:
Staphylococcus aureus [1] = test: Antibacterial activity against Staphylococcus aureus A1988 after 20 hrs by broth microdilution method; type: functional; conditions: A1988, 20 h
Procedure, shortened: (§1)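 Broth microdilution per CLSI guidelines in Mueller Hinton Broth. Growth was read as optical density at 600 nm after 20 hours. The MIC was taken as the lowest drug concentration at which OD600 stayed below 0.10. Run in triplicate.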

Staphylococcus aureus [2] = test: Antibacterial activity against Staphylococcus aureus isolate 13142 after 20 hrs by broth microdilution method; type: functional; conditions: isolate 13142, 20 h; procedure, shortened: as §1
Staphylococcus aureus [3] = test: Antibacterial activity against Staphylococcus aureus NCTC 8325 after 20 hrs by broth microdilution method; type: functional; conditions: NCTC 8325, 20 h; procedure, shortened: as §1
Staphylococcus aureus [4] = test: Antibacterial activity against methicillin-resistant Staphylococcus aureus NCTC 12493 after 20 hrs by broth microdilution method; type: functional; conditions: NCTC 12493, 20 h
Procedure, shortened: (§2)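 Broth microdilution per CLSI guidelines in Mueller Hinton Broth. Growth read as optical density at 600 nm after 20 h. MIC taken as the lowest concentration giving OD600 below 0.10. Run in triplicate.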

Staphylococcus aureus [5] = test: Antibacterial activity against methicillin-resistant Staphylococcus aureus EMRSA-16 after 20 hrs by broth microdilution method; type: functional; conditions: EMRSA-16, 20 h; procedure, shortened: as §2
Staphylococcus aureus [6] = test: Antibacterial activity against Staphylococcus aureus NCTC 6571 after 20 hrs by broth microdilution method; type: functional; conditions: NCTC 6571, 20 h; procedure, shortened: as §1
[7] = system: Staphylococcus epidermidis; test: Antibacterial activity against Staphylococcus epidermidis ATCC 35984 after 20 hrs by broth microdilution method; type: functional; conditions: RP62A; procedure, shortened: as §1
Staphylococcus aureus [8] = test: Antibacterial activity against methicillin-resistant Staphylococcus aureus EMRSA-15 after 20 hrs by broth microdilution method; type: functional; conditions: EMRSA-15, 20 h; procedure, shortened: as §2
Staphylococcus aureus [9] = test: Antibacterial activity against Staphylococcus aureus BGW541 after 20 hrs by broth microdilution method; type: functional; conditions: BGW541, 20 h; procedure, shortened: as §1
Staphylococcus aureus [10] = test: Antibacterial activity against methicillin-sensitive Staphylococcus aureus ATCC 9144 after 20 hrs by broth micro dilution method; type: functional; conditions: ATCC 9144, 20 h; procedure, shortened: as §1
HeLa = test: Cytotoxicity against human HeLa cells assessed as reduction in cell viability after 96 hrs by MTT assay; type: cell-based
Procedure, shortened: (§3)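 HeLa cells were kept in DMEM with 10% FBS, 2 mM L-glutamine, non-essential amino acids and penicillin-streptomycin at 37 °C, 5% CO2. 10,000 cells per well were plated and left 24 h. Compound was then added in triplicate for 96 h continuous exposure. MTT read-out was absorbance at 570 nm. IC50 came from dose-response analysis.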

Staphylococcus aureus [11] = test: Bactericidal activity against methicillin-sensitive Staphylococcus aureus ATCC 9144 after 24 hrs; type: functional; conditions: ATCC 9144, 24 h
Procedure, shortened: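 From the MIC plate, 10ul was taken from every well at and above the MIC and spotted onto tryptic soy agar. Plates were incubated 24 h at 37 °C. The MBC was the concentration at which no colonies grew.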

Pseudomonas aeruginosa [12] = test: Antibacterial activity against Pseudomonas aeruginosa PAO1 after 20 hrs by broth micro dilution method; type: functional; conditions: PAO1, 20 h; procedure, shortened: as §1
Klebsiella pneumoniae [13] = test: Antibacterial activity against Klebsiella pneumoniae M6 after 20 hrs by broth micro dilution method; type: functional; conditions: M6, 20 h; procedure, shortened: as §1
Klebsiella pneumoniae [14] = test: Antibacterial activity against Klebsiella pneumoniae NCTC 13368 after 20 hrs by broth micro dilution method; type: functional; conditions: NCTC 13368, 20 h; procedure, shortened: as §1
Acinetobacter baumannii [15] = test: Antibacterial activity against Acinetobacter baumannii ATCC BAA-1710 after 20 hrs by broth micro dilution method; type: functional; conditions: ATCC BAA-1710, 20 h; procedure, shortened: as §1
Pseudomonas aeruginosa [16] = test: Antibacterial activity against Pseudomonas aeruginosa NCTC 13437 after 20 hrs by broth micro dilution method; type: functional; conditions: NCTC 13437, 20 h; procedure, shortened: as §1
Acinetobacter baumannii [17] = test: Antibacterial activity against Acinetobacter baumannii ATCC 17978 after 20 hrs by broth micro dilution method; type: functional; conditions: ATCC 17978, 20 h; procedure, shortened: as §1
Staphylococcus aureus [18] = test: Ratio of MBC to MIC against methicillin-sensitive Staphylococcus aureus ATCC 9144; type: functional
Procedure, shortened: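 MBC/MIC ratio from the broth microdilution MIC (Mueller Hinton Broth, OD600 <0.10 after 20 h, triplicate) and the MBC (MIC-plate wells at and above the MIC spotted on tryptic soy agar, 37 °C 24 h, no colonies). A ratio of 1 or 2 was taken as bactericidal; 4 or 16 as bacteriostatic.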

WI-38 = test: Cytotoxicity against human WI38 cells assessed as reduction in cell viability after 96 hrs by MTT assay; type: cell-based; conditions: WI-38, 96 h
Procedure, shortened: as §3, with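 “WI-38 lung fibroblasts” for “HeLa cells”, “15%” for “10%”, “fitting.” for “analysis.”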

Staphylococcus aureus [19] = test: Bacteriostatic activity against methicillin-resistant Staphylococcus aureus EMRSA-15 at 4 times MIC after 5 to 24 hrs by time kill assay; type: functional
Procedure, shortened: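 Mueller Hinton Broth flasks (50 mL) inoculated at ~10^6 cfu/mL. Agent added at 4x MIC and shaken at 200 rpm, 37 °C. Samples taken hourly for 8 h and at 24 h. Viable counts by modified Miles-Misra dilution. Values are the average of at least three replicate experiments, SEM shown.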

| Compound | MIC (Staphylococcus aureus [1]) | MIC (Staphylococcus aureus [2]) | MIC (Staphylococcus aureus [3]) | MIC (Staphylococcus aureus [4]) | MIC (Staphylococcus aureus [5]) | MIC (Staphylococcus aureus [6]) | MIC [7] | MIC (Staphylococcus aureus [8]) | MIC (Staphylococcus aureus [9]) | MIC (Staphylococcus aureus [10]) | IC50 (HeLa) | MIC (Pseudomonas aeruginosa [12]) | MIC (Klebsiella pneumoniae [13]) | MIC (Klebsiella pneumoniae [14]) | MIC (Acinetobacter baumannii [15]) | MIC (Pseudomonas aeruginosa [16]) | MIC (Acinetobacter baumannii [17]) | IC50 (WI-38) | also measured |
| --- | --- | --- | --- | --- | --- | --- | --- | --- | --- | --- | --- | --- | --- | --- | --- | --- | --- | --- | --- |
| O=C(O)c1cn(C2CC2)c2cc(N3CCNCC3)c(F)cc2c1=O [CIPROFLOXACIN] | 0.25 µg/mL (≈ 0.754 µM) | 0.25 µg/mL (≈ 0.754 µM) | 0.125 to 0.25 µg/mL (≈ 0.377 to 0.754 µM) | 0.5 µg/mL (≈ 1.51 µM) | 32 µg/mL (≈ 96.6 µM) | 0.25 to 0.5 µg/mL (≈ 0.754 to 1.51 µM) | 0.125 to 0.5 µg/mL (≈ 0.377 to 1.51 µM) | 32 µg/mL (≈ 96.6 µM) | 0.5 µg/mL (≈ 1.51 µM) | – | – | – | – | – | – | – | – | – | – |
| O=[N+]([O-])c1ccc(C2=NOC(c3ccc(N4CCN(Cc5cccnc5)CC4)cc3)C2)o1 (stereo unspecified) | 8 µg/mL (≈ 18.5 µM) | 8 to 16 µg/mL (≈ 18.5 to 36.9 µM) | 16 µg/mL (≈ 36.9 µM) | 4 to 8 µg/mL (≈ 9.23 to 18.5 µM) | 32 µg/mL (≈ 73.8 µM) | 16 µg/mL (≈ 36.9 µM) | 4 to 8 µg/mL (≈ 9.23 to 18.5 µM) | 16 µg/mL (≈ 36.9 µM) | 8 µg/mL (≈ 18.5 µM) | 16 µg/mL (≈ 36.9 µM) | > 50 µM | > 128 µg/mL | > 128 µg/mL | > 128 µg/mL | > 128 µg/mL | > 128 µg/mL | > 128 µg/mL | > 50 µM | MBC (Staphylococcus aureus [11]): ≥ 128 µg/mL; Ratio (Staphylococcus aureus [18]): 8; Activity (Staphylococcus aureus [19]): Active |
| O=[N+]([O-])c1ccc(C2=NOC(c3ccc(-c4ccccn4)cc3)C2)o1 (stereo unspecified) | – | – | – | – | > 128 µg/mL | – | – | > 128 µg/mL | – | > 128 µg/mL | > 50 µM | – | – | – | – | – | – | > 50 µM | – |
| O=[N+]([O-])c1ccc(C2=NOC(c3ccc(N4CCN(Cc5ccncc5)CC4)cc3)C2)o1 (stereo unspecified) | – | – | – | – | 128 µg/mL (≈ 295 µM) | – | – | > 128 µg/mL | – | 16 µg/mL (≈ 36.9 µM) | > 50 µM | > 128 µg/mL | > 128 µg/mL | > 128 µg/mL | > 128 µg/mL | > 128 µg/mL | > 128 µg/mL | > 50 µM | – |
| COc1ccc(CN2CCN(c3ccc(C4CC(c5ccc([N+](=O)[O-])o5)=NO4)cc3)CC2)cn1 (stereo unspecified) | – | – | – | – | 32 µg/mL (≈ 69 µM) | – | – | 128 µg/mL (≈ 276 µM) | – | 32 µg/mL (≈ 69 µM) | > 50 µM | > 128 µg/mL | > 128 µg/mL | > 128 µg/mL | > 128 µg/mL | > 128 µg/mL | > 128 µg/mL | > 50 µM | – |
| COc1cccc2c1C(=O)c1c(O)c3c(c(O)c1C2=O)C[C@@](O)(C(=O)CO)C[C@@H]3O[C@H]1C[C@H](N)[C@H](O)[C@H](C)O1 [DOXORUBICIN] | – | – | – | – | – | – | – | – | – | – | 0.071 µM | – | – | – | – | – | – | 0.071 µM | – |
| O=[N+]([O-])c1ccc(C2=NOC(c3ccc(-c4cccnc4)cc3)C2)o1 (stereo unspecified) | – | – | – | – | 16 µg/mL (≈ 47.7 µM) | – | – | 64 µg/mL (≈ 191 µM) | – | 32 µg/mL (≈ 95.4 µM) | > 50 µM | – | – | – | – | – | – | > 50 µM | – |
| O=[N+]([O-])c1ccc(C2=NOC(c3ccc(N4CCN(Cc5ccc(F)nc5)CC4)cc3)C2)o1 (stereo unspecified) | – | – | – | – | 16 µg/mL (≈ 35.4 µM) | – | – | 128 µg/mL (≈ 284 µM) | – | 32 µg/mL (≈ 70.9 µM) | > 50 µM | > 128 µg/mL | > 128 µg/mL | > 128 µg/mL | > 128 µg/mL | > 128 µg/mL | > 128 µg/mL | > 50 µM | – |
| O=[N+]([O-])c1ccc(C2=NOC(c3ccc(N4CCN(Cc5ccccn5)CC4)cc3)C2)o1 (stereo unspecified) | 16 µg/mL (≈ 36.9 µM) | 8 to 16 µg/mL (≈ 18.5 to 36.9 µM) | 16 µg/mL (≈ 36.9 µM) | 8 µg/mL (≈ 18.5 µM) | 32 µg/mL (≈ 73.8 µM) | 16 to 32 µg/mL (≈ 36.9 to 73.8 µM) | 8 to 16 µg/mL (≈ 18.5 to 36.9 µM) | 32 µg/mL (≈ 73.8 µM) | 8 to 16 µg/mL (≈ 18.5 to 36.9 µM) | 16 µg/mL (≈ 36.9 µM) | > 50 µM | > 128 µg/mL | > 128 µg/mL | > 128 µg/mL | > 128 µg/mL | > 128 µg/mL | > 128 µg/mL | > 50 µM | MBC (Staphylococcus aureus [11]): ≥ 128 µg/mL; Ratio (Staphylococcus aureus [18]): 8 |
| CC(C)(C)OC(=O)N1CCN(c2ccc(C3CC(c4ccc([N+](=O)[O-])o4)=NO3)cc2)CC1 (stereo unspecified) | – | – | – | – | > 128 µg/mL | – | – | > 128 µg/mL | – | 32 µg/mL (≈ 72.3 µM) | > 50 µM | > 128 µg/mL | > 128 µg/mL | > 128 µg/mL | > 128 µg/mL | > 128 µg/mL | > 128 µg/mL | > 50 µM | – |
| O=C1CN(/N=C/c2ccc([N+](=O)[O-])o2)C(=O)N1 [NITROFURANTOIN] | 16 µg/mL (≈ 67.2 µM) | 16 µg/mL (≈ 67.2 µM) | 16 µg/mL (≈ 67.2 µM) | 16 µg/mL (≈ 67.2 µM) | 16 µg/mL (≈ 67.2 µM) | 16 µg/mL (≈ 67.2 µM) | 16 µg/mL (≈ 67.2 µM) | 16 µg/mL (≈ 67.2 µM) | 16 µg/mL (≈ 67.2 µM) | 16 µg/mL (≈ 67.2 µM) | – | – | – | – | – | – | – | – | – |
| CC1(C)S[C@@H]2[C@H](NC(=O)[C@H](N)c3ccc(O)cc3)C(=O)N2[C@H]1C(=O)O [AMOXICILLIN] | > 128 µg/mL | 0.25 µg/mL (≈ 0.684 µM) | 0.25 to 0.5 µg/mL (≈ 0.684 to 1.37 µM) | > 128 µg/mL | > 128 µg/mL | 0.25 µg/mL (≈ 0.684 µM) | 128 µg/mL (≈ 350 µM) | 128 µg/mL (≈ 350 µM) | 0.25 to 0.5 µg/mL (≈ 0.684 to 1.37 µM) | 0.1 to 2 µg/mL (≈ 0.274 to 5.47 µM) | – | – | – | – | – | – | – | – | – |
| O=[N+]([O-])c1ccc(C2=NOC(c3ccc(-c4ccncc4)cc3)C2)o1 (stereo unspecified) | – | – | – | – | 64 µg/mL (≈ 191 µM) | – | – | 128 µg/mL (≈ 382 µM) | – | 64 µg/mL (≈ 191 µM) | > 50 µM | – | – | – | – | – | – | > 50 µM | – |
